In brackets after ≈: the same amount, converted by molar mass.
Tests used:
Escherichia coli = assay: Antibacterial activity against Escherichia coli ATCC 25922 after 18 to 24 hrs by broth microdilution method; type: functional
Procedure, shortened: (§1)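 CLSI broth microdilution in Mueller Hinton broth, with inoculum from 24 h Mueller Hinton agar subcultures, final about 5 10^5 cfu/mL. Compounds were dissolved in DMSO and tested as twofold dilutions in wells. Plates were incubated at 35 °C for 18–24 h. MIC was read as the lowest concentration completely inhibiting visible growth. Ciprofloxacin was the reference.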

Pseudomonas aeruginosa = assay: Antibacterial activity against Pseudomonas aeruginosa ATCC 27853 after 18 to 24 hrs by broth microdilution method; type: functional; procedure, shortened: as §1
Candida parapsilosis = assay: Anti-fungal activity against Candida parapsilosis ATCC 90018 after 48 hrs by broth microdilution method; type: functional; settings: Lodderomyces parapsilosis, ATCC 90018, 48 h
Procedure, shortened: (§2)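 CLSI broth microdilution in RPMI 1640 (with glutamine, without bicarbonate) buffered to pH 7.0 with MOPS. Inoculum was prepared from 24 h Sabouraud dextrose agar subcultures, final 0.5 to 2.5 10^3 cfu/mL. Twofold dilutions were made from DMSO stocks. Incubated 35 °C for 48 h. MIC was the lowest concentration with no visible growth; for the fluconazole reference, MIC was taken at about 80% growth inhibition versus control.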

Pichia kudriavzevii = assay: Anti-fungal activity against Candida krusei ATCC 6258 after 48 hrs by broth microdilution method; type: functional; settings: ATCC 6258, 48 h; procedure, shortened: as §2
Enterococcus faecalis = assay: Antibacterial activity against Enterococcus faecalis ATCC 29212 after 18 to 24 hrs by broth microdilution method; type: functional; procedure, shortened: as §1
Staphylococcus aureus = assay: Antibacterial activity against Staphylococcus aureus ATCC 29213 after 18 to 24 hrs by broth microdilution method; type: functional; procedure, shortened: as §1
Candida albicans [1] = assay: Anti-fungal activity against Candida albicans ATCC 90028 after 48 hrs by broth microdilution method; type: functional; settings: ATCC 90028, 48 h; procedure, shortened: as §2
[2] = Cytotoxicity against human U937 cells assessed as cell viability at 10 to 100 ug/ml after 48 hrs by MTT assay relative to control; type: cell-based, U-937; settings: read-out: Activity
Procedure, shortened: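 U937 human monocytic cells, 4 10^3 per well in RPMI-1640 with 10% FBS, L-glutamine, penicillin and streptomycin, at 37 °C and 5% CO2. Compounds in DMSO were added at five final concentrations for 48 h, in triplicate. MTT was added for 4 h, formazan was dissolved overnight in SDS/23% DMF, and OD was read at 570 nm. Results are % reduction in viable cells versus control.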

Nakaseomyces glabratus = assay: Anti-fungal activity against drug-resistant Candida glabrata after 48 hrs by broth microdilution method; type: functional
Procedure, shortened: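 Clinical resistant C. glabrata isolate, stored frozen in glycerol and subcultured twice on Sabouraud dextrose agar. CLSI broth microdilution in RPMI 1640 (glutamine, no bicarbonate) buffered to pH 7.0 with MOPS. Inoculum from 24 h subcultures, final 0.5 to 2.5 x10^3 cfu/mL. DMSO-dissolved compounds in twofold dilutions, 35 C for 48 h. MIC is the lowest concentration giving complete visual growth inhibition; fluconazole reference read at about 80% inhibition.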

Candida albicans [3] = assay: Antibiofilm activity against Candida albicans SC5314 after 24 hrs by spectrophotometric method; type: functional
Procedure, shortened: (§3)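 Biofilms were grown on Calgary device pegs from a 10^6 cfu/mL inoculum for 24 h at 37 °C. Pegs were rinsed in saline, then challenged with twofold dilutions for 24 h at 35 °C. Biofilm was recovered by 5 min sonication into RPMI 1640 with 2% glucose and incubated overnight. OD was read at 550 nm plus visual turbidity. MBEC was the lowest concentration preventing regrowth. MBIC was the minimum concentration preventing initial biofilm formation, judged by visual turbidity.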

Candida albicans [4] = assay: Antibiofilm activity against Candida albicans SC5314 after 24 hrs by turbidity assay; type: functional; procedure, shortened: as §3

SMILES	MIC (Escherichia coli) [µg/mL]	MIC (Pseudomonas aeruginosa) [µg/mL]	MIC (Candida parapsilosis) [µg/mL]	MIC (Pichia kudriavzevii) [µg/mL]	MIC (Enterococcus faecalis) [µg/mL]	MIC (Staphylococcus aureus) [µg/mL]	MIC (Candida albicans [1]) [µg/mL]	viability at 48 h [2] [%]	MIC (Nakaseomyces glabratus) [µg/mL]	MBEC (Candida albicans [3]) [µg/mL]	MBIC (Candida albicans [4]) [µg/mL]
CC(=O)CCC(=O)OC(Cn1ccnc1)c1ccc(Cl)cc1.Cl (stereo not drawn)	512	256	16	32	256	512	64				
OC(Cn1ccnc1)c1ccc(Cl)cc1 (stereo not drawn)	256 (≈ 1150 µM)	256 (≈ 1150 µM)	128 (≈ 575 µM)	256 (≈ 1150 µM)	128 (≈ 575 µM)	64 (≈ 287 µM)	128 (≈ 575 µM)				
Cl.O=C(OC(Cn1ccnc1)c1ccccc1)C1CCCCC1 (stereo not drawn)	512	256	16	128	32	64	16				
Cl.O=C(OC(Cn1ccnc1)c1ccc(Cl)cc1)C1CCCCC1 (stereo not drawn)	256	1020	1	8	512	256	1	70 to 80	0.5	512	8
CC(C)CC(=O)OC(Cn1ccnc1)c1ccc(Cl)cc1.Cl (stereo not drawn)	512	256	0.25	4	128	32	0.25	70 to 80	1	1024	8
Cl.O=C(Cc1ccccc1)OC(Cn1ccnc1)c1ccc(Cl)cc1 (stereo not drawn)	256	256	2	4	256	16	0.5	70 to 80	4		
CCC(=O)OC(Cn1ccnc1)c1ccc(Cl)cc1.Cl (stereo not drawn)	512	256	4	32	256	256	4	70 to 80	32		
Cl.O=C(CCCc1ccccc1)OC(Cn1ccnc1)c1ccc(Cl)cc1 (stereo not drawn)	512	512	2	8	128	128	2	70 to 80	8		
Cl.O=C(OC(Cn1ccnc1)c1ccccc1)c1ccccc1 (stereo not drawn)	256	256	32	64	64	64	32		> 32		
Cl.O=C(/C=C/c1ccccc1)OC(Cn1ccnc1)c1ccc(Cl)cc1 (stereo not drawn)	512	256	2	16	256	1020	4	70 to 80	2		
Cl.O=C(/C=C/c1ccccc1)OC(Cn1ccnc1)c1ccccc1 (stereo not drawn)	512	256	1	16	64	8	1	70 to 80	8	1024	8
CCCC(CCC)C(=O)OC(Cn1ccnc1)c1ccccc1.Cl (stereo not drawn)	512	256	32	32	32	16	32		> 32		
Cl.O=C(CCC(=O)c1ccccc1)OC(Cn1ccnc1)c1ccccc1 (stereo not drawn)	512	256	32	128	64	128	16				
CCCC(=O)OC(Cn1ccnc1)c1ccc(Cl)cc1.Cl (stereo not drawn)	512	256	1	4	256	64	0.5	70 to 80	16	1024	>32
OC(Cn1ccnc1)c1ccccc1 (stereo not drawn)	512 (≈ 2720 µM)	512 (≈ 2720 µM)	256 (≈ 1360 µM)	256 (≈ 1360 µM)	512 (≈ 2720 µM)	1020 (≈ 5440 µM)	256 (≈ 1360 µM)				
C/C=C/C=C/C(=O)OC(Cn1ccnc1)c1ccc(Cl)cc1.Cl (stereo not drawn)	512	256	1	8	128	16	0.5	70 to 80	4	1024	8

SMILES	MIC (Escherichia coli) [µg/mL]	MIC (Pseudomonas aeruginosa) [µg/mL]	MIC (Candida parapsilosis) [µg/mL]	MIC (Pichia kudriavzevii) [µg/mL]	MIC (Enterococcus faecalis) [µg/mL]	MIC (Staphylococcus aureus) [µg/mL]	MIC (Candida albicans [1]) [µg/mL]	viability at 48 h [2] [%]	MIC (Nakaseomyces glabratus) [µg/mL]	MBEC (Candida albicans [3]) [µg/mL]	MBIC (Candida albicans [4]) [µg/mL]
O=C(O)c1cn(C2CC2)c2cc(N3CCNCC3)c(F)cc2c1=O [CIPROFLOXACIN]	0.005 (≈ 0.0151 µM)	1.5 (≈ 4.53 µM)			1.5 (≈ 4.53 µM)	0.5 (≈ 1.51 µM)					
CCC(=O)OC(Cn1ccnc1)c1ccccc1.Cl (stereo not drawn)	512	256	8	32	128	1020	64				
C/C=C/C=C/C(=O)OC(Cn1ccnc1)c1ccccc1.Cl (stereo not drawn)	512	256	8	32	64	512	32				
CC(=O)OC(Cn1ccnc1)c1ccccc1.Cl (stereo not drawn)	512	256	64	128	256	1020	128				
Cl.O=C(Cc1ccccc1)OC(Cn1ccnc1)c1ccccc1 (stereo not drawn)	512	128	32	128	64	128	64				
CCCC(CCC)C(=O)OC(Cn1ccnc1)c1ccc(Cl)cc1.Cl (stereo not drawn)	512	256	64	64	32	1020	128				
Cl.O=C(CCCc1ccccc1)OC(Cn1ccnc1)c1ccccc1 (stereo not drawn)	1020	256	4	32	128	8	4		> 32		
CC(=O)OC(Cn1ccnc1)c1ccc(Cl)cc1.Cl (stereo not drawn)	512	256	8	32	256	256	64				
CC(C)CC(=O)OC(Cn1ccnc1)c1ccccc1.Cl (stereo not drawn)	512	256	2	32	128	256	2		> 32		
Cl.O=C(OC(Cn1ccnc1)c1ccc(Cl)cc1)c1ccccc1 (stereo not drawn)	512	256	2	32	512	128	4	70 to 80	16		
CC(=O)CCC(=O)OC(Cn1ccnc1)c1ccccc1.Cl (stereo not drawn)	512	256	256	256	128	512	256				
OC(Cn1cncn1)(Cn1cncn1)c1ccc(F)cc1F [FLUCONAZOLE]			0.25 (≈ 0.816 µM)	16 (≈ 52.2 µM)			0.25 (≈ 0.816 µM)		32 (≈ 104 µM)		
Cl.O=C(CCC(=O)c1ccccc1)OC(Cn1ccnc1)c1ccc(Cl)cc1 (stereo not drawn)	256	256	4	16	256	8	4	70 to 80	32		
CCCC(=O)OC(Cn1ccnc1)c1ccccc1.Cl (stereo not drawn)	512	256	16	32	128	512	64				
CCCCC(=O)OC(Cn1ccnc1)c1ccccc1.Cl (stereo not drawn)	512	256	8	32	128	256	8		32		

Source: ChEMBL document CHEMBL4049392, “New azole derivatives showing antimicrobial effects and their mechanism of antifungal activity by molecular modeling studies” (Eur J Med Chem, 2017)
